Experimental data from ChEMBL document CHEMBL4145654, “Structure-Based Discovery of CF53 as a Potent and Orally Bioavailable Bromodomain and Extra-Terminal (BET) Bromodomain Inhibitor” (J Med Chem, 2018).

Tests used:
[1] = biological target: Bromodomain adjacent to zinc finger domain protein 2B (Homo sapiens, UniProt Q9UIF8); assay: Binding affinity to human BAZ2B (S2054 to S2168 residues) expressed in bacterial expression system by BROMOScan assay
[2] = biological target: Histone acetyltransferase p300 (Homo sapiens, UniProt Q09472); assay: Binding affinity to human EP300 (A1040 to G1161 residues) expressed in bacterial expression system by BROMOScan assay
[3] = organism: Homo sapiens; assay: Selectivity index, ratio of Kd for human CREBBP (R1081 to G1197 residues) to Kd for human BRD4 bromodomain 2 (K333 to E460 residues)
[4] = organism: Homo sapiens; assay: Selectivity index, ratio of Kd for human CREBBP (R1081 to G1197 residues) to Kd for human BRD2 bromodomain 1 (K71 to N194 residues)
[5] = biological target: T1, Bromodomain-containing protein 2 (Homo sapiens, UniProt P25440); assay: Binding affinity to human BRD2 bromodomain 2 (E348 to D455 residues) expressed in bacterial expression system by BROMOscan assay
[6] = biological target: Bromodomain-containing protein 3 (Homo sapiens, UniProt Q15059); assay: Binding affinity to human BRD3 bromodomain 1 (P24 to E144 residues) expressed in bacterial expression system by BROMOscan assay
[7] = biological target: Bromodomain and WD repeat-containing protein 1 (Homo sapiens, UniProt Q9NSI6); assay: Binding affinity to human WDR9 bromodomain 2 (A1310 to E1430 residues) expressed in bacterial expression system by BROMOscan assay
[8] = biological target: E3 ubiquitin-protein ligase TRIM33 (Homo sapiens, UniProt Q9UPN9); assay: Binding affinity to human TRIM33-phd-bromo (D882 to A1087 residues) expressed in bacterial expression system by BROMOscan assay
[9] = biological target: Transcription initiation factor TFIID subunit 1-like (Homo sapiens, UniProt Q8IZX4); assay: Binding affinity to human TAF1L bromodomain 2 (Q1523 to D1654 residues) expressed in bacterial expression system by BROMOScan assay
[10] = biological target: T1, Bromodomain-containing protein 2; assay: Binding affinity to human BRD2 bromodomain 1 (K71 to N194 residues) expressed in bacterial expression system by BROMOscan assay
[11] = biological target: SWI/SNF-related matrix-associated actin-dependent regulator of chromatin subfamily A member 2 (Homo sapiens, UniProt P51531); assay: Binding affinity to human SMARCA2 (S1377 to Q1486 residues) expressed in bacterial expression system by BROMOScan assay
[12] = Half life in Balb/c mouse at 25 mg/kg, po by LC-MS/MS analysis; assay type: ADME, organism-based; conditions: in vivo
In short: (§1)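 Balb/c mice dosed iv at 5.0 mg/kg or po at 25 mg/kg, compound in vehicle of 20% (v/v) PCP and 70% (v/v) PBS. Serial blood samples taken at 0, 5, 15, 30 min and 1, 2, 4, 6, 8, 24 h. Plasma obtained by centrifugation and stored at −80 °C. Analysis by LC-MS/MS, positive-ion MRM. Parameters from noncompartmental analysis.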

[13] = organism: Homo sapiens; assay: Selectivity index, ratio of Kd for human CECR2 (P423 to D543 residues) to Kd for human BRD4 bromodomain 1 (N44 to E168 residues)
[14] = organism: Homo sapiens; assay: Selectivity index, ratio of Kd for human CECR2 (P423 to D543 residues) to Kd for human BRD3 bromodomain 2 (G306 to P416 residues)
[15] = organism: Homo sapiens; assay: Selectivity index, ratio of Kd for human EP300 (A1040 to G1161 residues) to Kd for human BRDT bromodomain 2 (K250 to E382 residues)
[16] = biological target: Bromodomain-containing protein 4 (Homo sapiens, UniProt O60885); assay: Inhibition of FAM-labeled ZBA248 binding to recombinant human BRD4 bromodomain 1 (44 to 168 residues) expressed in Rosetta2 Escherichia coli DE3 cells after 30 mins by fluorescence polarization assay
In short: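 Recombinant human BRD4 BD1 (residues 44−168) in a fluorescence polarization competitive binding assay, run as described in earlier work.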

[17] = biological target: T2, Protein polybromo-1 (Homo sapiens, UniProt Q86U86); assay: Binding affinity to human PBRM1 bromodomain 5 (S645 to D766 residues) expressed in bacterial expression system by BROMOScan assay
[18] = biological target: T2, Protein polybromo-1; assay: Binding affinity to human PBRM1 bromodomain 2 (S178 to E291 residues) expressed in bacterial expression system by BROMOScan assay
[19] = organism: Homo sapiens; assay: Selectivity index, ratio of Kd for human CREBBP (R1081 to G1197 residues) to Kd for human BRDT bromodomain 1 (N21 to E137 residues)
[20] = biological target: ATPase family AAA domain-containing protein 2B (Homo sapiens, UniProt Q9ULI0); assay: Binding affinity to human ATAD2B (Q955 to R1082 residues) expressed in bacterial expression system by BROMOScan assay
[21] = biological target: Chromatin remodeling regulator CECR2 (Homo sapiens, UniProt Q9BXF3); assay: Binding affinity to human CECR2 (P423 to D543 residues) expressed in bacterial expression system by BROMOscan assay
[22] = organism: Homo sapiens; assay: Selectivity index, ratio of Kd for human EP300 (A1040 to G1161 residues) to Kd for human BRD2 bromodomain 1 (K71 to N194 residues)
[23] = organism: Homo sapiens; assay: Selectivity index, ratio of Kd for human CECR2 (P423 to D543 residues) to Kd for human BRD4 bromodomain 2 (K333 to E460 residues)
[24] = biological target: Transcription initiation factor TFIID subunit 1 (Homo sapiens, UniProt P21675); assay: Binding affinity to human TAF1 bromodomain 2 (D1521 to D1656 residues) expressed in bacterial expression system by BROMOScan assay
[25] = Apparent volume of distribution in Balb/c mouse at 5 mg/kg, iv by LC-MS/MS analysis; assay type: ADME, organism-based; conditions: in vivo, read-out: Vz; in short: as §1
[26] = organism: Homo sapiens; assay: Selectivity index, ratio of Kd for human CECR2 (P423 to D543 residues) to Kd for human BRDT bromodomain 2 (K250 to E382 residues)
[27] = biological target: Histone acetyltransferase KAT2B (Homo sapiens, UniProt Q92831); assay: Binding affinity to human PCAF (G715 to D831 residues) expressed in bacterial expression system by BROMOScan assay
[28] = organism: Homo sapiens; assay: Selectivity index, ratio of Kd for human EP300 (A1040 to G1161 residues) to Kd for human BRD2 bromodomain 2 (E348 to D455 residues)
[29] = biological target: ATPase family AAA domain-containing protein 2 (Homo sapiens, UniProt Q6PL18); assay: Binding affinity to human ATAD2A (Q981 to R1108 residues) expressed in bacterial expression system by BROMOScan assay

T2 sequence (Q86U86 whole entry, the tested form may be a part): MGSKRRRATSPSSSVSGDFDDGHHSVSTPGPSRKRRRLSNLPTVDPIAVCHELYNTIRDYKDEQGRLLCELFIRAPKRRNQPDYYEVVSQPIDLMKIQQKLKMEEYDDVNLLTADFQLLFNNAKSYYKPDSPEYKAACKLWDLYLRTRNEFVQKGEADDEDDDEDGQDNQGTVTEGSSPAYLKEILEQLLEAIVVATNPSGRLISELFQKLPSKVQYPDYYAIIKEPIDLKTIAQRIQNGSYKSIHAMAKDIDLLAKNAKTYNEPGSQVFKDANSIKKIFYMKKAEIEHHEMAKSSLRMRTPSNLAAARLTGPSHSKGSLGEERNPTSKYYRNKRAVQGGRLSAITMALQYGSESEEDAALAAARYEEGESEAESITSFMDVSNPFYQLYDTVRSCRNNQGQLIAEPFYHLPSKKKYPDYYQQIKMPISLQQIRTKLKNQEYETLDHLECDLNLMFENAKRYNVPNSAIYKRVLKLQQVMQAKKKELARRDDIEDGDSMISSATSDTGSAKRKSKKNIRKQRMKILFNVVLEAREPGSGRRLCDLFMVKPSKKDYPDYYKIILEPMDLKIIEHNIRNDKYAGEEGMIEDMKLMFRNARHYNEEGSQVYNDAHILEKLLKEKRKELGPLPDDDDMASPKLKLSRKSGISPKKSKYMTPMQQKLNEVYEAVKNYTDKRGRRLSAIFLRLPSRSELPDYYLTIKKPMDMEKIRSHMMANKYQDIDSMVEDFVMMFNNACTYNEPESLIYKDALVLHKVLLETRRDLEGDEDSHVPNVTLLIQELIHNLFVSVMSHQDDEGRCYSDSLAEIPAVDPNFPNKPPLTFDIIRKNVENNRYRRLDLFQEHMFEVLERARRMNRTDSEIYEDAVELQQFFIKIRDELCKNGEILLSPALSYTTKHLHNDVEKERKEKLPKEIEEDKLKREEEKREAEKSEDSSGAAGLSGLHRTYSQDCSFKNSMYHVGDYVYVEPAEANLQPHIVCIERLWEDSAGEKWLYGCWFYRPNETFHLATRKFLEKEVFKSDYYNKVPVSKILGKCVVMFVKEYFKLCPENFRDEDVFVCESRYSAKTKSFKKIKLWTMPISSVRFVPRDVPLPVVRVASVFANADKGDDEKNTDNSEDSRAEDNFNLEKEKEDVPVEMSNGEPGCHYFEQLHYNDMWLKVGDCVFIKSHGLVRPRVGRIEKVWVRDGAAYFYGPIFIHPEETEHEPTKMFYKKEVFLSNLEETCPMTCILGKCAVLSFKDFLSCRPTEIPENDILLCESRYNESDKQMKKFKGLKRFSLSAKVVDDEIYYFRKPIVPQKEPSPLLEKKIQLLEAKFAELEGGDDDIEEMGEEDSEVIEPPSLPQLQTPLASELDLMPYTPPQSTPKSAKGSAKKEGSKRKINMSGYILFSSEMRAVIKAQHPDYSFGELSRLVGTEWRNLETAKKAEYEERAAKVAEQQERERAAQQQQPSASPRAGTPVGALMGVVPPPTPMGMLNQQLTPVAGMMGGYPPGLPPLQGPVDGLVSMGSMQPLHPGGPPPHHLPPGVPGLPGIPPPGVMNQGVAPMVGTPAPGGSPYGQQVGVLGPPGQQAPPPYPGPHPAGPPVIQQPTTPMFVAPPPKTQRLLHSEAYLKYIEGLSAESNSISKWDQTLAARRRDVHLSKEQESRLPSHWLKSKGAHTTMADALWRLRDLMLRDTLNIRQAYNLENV
T1 sequence (P25440 whole entry, the tested form may be a part): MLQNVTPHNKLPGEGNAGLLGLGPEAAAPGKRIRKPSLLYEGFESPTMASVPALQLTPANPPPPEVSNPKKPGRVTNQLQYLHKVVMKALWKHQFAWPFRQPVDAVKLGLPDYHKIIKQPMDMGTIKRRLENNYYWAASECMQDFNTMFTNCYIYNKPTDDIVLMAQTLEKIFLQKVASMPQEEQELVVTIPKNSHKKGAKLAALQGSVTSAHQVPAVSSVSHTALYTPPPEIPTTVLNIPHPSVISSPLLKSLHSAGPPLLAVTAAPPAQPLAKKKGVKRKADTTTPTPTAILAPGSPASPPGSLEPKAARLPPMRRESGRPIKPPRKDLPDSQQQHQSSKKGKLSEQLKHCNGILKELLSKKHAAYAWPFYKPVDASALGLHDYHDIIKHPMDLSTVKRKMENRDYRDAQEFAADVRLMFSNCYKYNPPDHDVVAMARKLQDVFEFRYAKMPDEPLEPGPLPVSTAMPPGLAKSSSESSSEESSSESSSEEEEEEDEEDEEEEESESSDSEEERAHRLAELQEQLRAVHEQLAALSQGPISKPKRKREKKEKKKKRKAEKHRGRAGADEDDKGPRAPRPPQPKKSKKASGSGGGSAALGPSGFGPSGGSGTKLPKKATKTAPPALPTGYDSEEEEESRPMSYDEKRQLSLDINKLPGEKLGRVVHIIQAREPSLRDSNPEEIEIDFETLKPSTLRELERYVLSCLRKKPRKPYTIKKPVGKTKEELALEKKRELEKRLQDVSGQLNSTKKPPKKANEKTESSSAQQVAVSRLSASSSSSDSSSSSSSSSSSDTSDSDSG
Chain of Transcription initiation factor TFIID subunit 1 (P21675 whole entry, the tested form may be a part): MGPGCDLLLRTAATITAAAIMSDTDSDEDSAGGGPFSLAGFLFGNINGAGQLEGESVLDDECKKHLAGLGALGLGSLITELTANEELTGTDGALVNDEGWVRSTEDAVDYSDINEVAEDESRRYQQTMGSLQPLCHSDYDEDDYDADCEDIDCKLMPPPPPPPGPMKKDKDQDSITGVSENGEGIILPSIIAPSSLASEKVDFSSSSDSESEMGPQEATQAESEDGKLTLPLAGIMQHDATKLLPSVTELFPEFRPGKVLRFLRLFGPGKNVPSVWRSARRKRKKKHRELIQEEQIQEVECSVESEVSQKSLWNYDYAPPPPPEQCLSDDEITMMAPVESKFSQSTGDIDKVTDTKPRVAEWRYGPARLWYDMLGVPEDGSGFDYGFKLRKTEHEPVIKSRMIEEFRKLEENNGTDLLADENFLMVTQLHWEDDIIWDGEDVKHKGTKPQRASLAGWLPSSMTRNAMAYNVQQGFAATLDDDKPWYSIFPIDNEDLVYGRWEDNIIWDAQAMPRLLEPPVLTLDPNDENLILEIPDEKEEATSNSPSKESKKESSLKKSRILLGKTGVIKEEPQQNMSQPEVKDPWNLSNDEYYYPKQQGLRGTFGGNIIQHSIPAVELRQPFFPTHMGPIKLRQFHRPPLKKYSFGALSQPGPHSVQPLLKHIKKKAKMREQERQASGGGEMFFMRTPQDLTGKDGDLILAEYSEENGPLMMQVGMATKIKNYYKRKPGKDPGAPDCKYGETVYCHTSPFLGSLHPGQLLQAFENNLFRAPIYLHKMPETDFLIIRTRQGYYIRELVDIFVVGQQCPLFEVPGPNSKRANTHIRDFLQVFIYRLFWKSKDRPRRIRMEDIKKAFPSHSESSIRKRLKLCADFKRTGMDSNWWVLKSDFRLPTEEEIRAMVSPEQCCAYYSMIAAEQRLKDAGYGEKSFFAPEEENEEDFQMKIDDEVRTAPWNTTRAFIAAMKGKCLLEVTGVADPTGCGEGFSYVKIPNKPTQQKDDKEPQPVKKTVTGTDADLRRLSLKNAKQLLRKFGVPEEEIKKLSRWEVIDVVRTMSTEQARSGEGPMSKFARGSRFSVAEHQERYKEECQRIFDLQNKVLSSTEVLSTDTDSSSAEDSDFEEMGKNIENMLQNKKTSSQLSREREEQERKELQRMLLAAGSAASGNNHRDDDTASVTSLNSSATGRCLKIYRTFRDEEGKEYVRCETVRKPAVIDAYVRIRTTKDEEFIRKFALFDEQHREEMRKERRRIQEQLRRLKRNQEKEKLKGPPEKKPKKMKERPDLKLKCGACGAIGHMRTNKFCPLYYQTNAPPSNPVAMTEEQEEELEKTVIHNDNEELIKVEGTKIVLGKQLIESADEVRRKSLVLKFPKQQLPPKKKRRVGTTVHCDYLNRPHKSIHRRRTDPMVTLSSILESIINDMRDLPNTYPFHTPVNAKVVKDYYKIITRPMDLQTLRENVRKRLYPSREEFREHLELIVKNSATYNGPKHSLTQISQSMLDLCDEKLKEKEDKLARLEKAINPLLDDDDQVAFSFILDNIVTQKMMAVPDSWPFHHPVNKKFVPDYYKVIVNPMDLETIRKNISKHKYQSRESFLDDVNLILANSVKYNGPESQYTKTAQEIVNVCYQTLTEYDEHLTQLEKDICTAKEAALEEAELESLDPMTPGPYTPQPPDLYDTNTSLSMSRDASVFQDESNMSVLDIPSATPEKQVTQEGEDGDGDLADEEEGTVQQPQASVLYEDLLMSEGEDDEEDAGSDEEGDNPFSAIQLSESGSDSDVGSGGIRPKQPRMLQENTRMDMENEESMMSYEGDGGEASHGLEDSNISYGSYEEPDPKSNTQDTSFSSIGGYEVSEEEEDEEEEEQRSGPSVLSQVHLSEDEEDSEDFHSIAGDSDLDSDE
Chain of Bromodomain-containing protein 3 (Q15059 whole entry, the tested form may be a part): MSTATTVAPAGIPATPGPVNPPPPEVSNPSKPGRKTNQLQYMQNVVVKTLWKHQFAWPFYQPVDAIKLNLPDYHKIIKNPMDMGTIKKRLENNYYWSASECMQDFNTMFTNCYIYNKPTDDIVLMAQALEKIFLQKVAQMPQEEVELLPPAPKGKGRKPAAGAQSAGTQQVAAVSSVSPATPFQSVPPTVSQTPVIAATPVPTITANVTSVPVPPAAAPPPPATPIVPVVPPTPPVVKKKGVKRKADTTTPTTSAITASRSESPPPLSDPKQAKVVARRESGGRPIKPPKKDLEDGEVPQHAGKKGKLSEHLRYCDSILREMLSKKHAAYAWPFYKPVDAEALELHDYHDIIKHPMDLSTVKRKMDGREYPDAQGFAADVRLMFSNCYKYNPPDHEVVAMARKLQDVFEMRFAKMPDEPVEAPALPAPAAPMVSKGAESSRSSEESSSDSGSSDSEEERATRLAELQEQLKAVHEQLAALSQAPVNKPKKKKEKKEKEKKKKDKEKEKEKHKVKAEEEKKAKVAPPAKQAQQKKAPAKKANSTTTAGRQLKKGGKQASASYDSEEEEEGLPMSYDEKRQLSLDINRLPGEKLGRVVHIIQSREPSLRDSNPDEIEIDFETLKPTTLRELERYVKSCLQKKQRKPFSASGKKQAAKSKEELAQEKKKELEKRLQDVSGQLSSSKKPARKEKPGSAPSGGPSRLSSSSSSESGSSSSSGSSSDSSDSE

A Kd [1] greater than 5000 nM, a Kd [2] of 110 nM and a Selectivity Index [3] greater than 20 were found for `COc1cc2c(cc1-c1c(C)noc1C)[nH]c1nc(C)nc(Nc3cc(C4CC4)nn3C)c12` in this work. It also gave a Selectivity Index [4] greater than 20, a Kd [5] of 0.6 nM and a Kd [6] of 0.52 nM. For the same molecule, the Kd [7] was greater than 5000 nM, the Kd [8] was greater than 5000 nM and the Kd [9] was greater than 5000 nM. For the same molecule, the Kd [10] was 1.1 nM, the Kd [11] was greater than 5000 nM and the half-life [12] was 1 h. For the same molecule, the Selectivity Index [13] was greater than 50, the Selectivity Index [14] was greater than 50 and the Selectivity Index [15] was greater than 50. For the same molecule, the IC50 [16] was 2 nM, the Ki [16] was less than 1 nM and the Kd [17] was greater than 5000 nM. It also gave a Kd [18] greater than 3000 nM, a Selectivity Index [19] greater than 20 and a Kd [20] greater than 5000 nM. The Kd [21] was 570 nM, the Selectivity Index [22] was greater than 50 and the Selectivity Index [23] was greater than 50. For the same molecule, the Kd [24] was greater than 5000 nM, the Vd [25] was 0.83 L/kg and the Selectivity Index [26] was greater than 50. For the same molecule, the Kd [27] was greater than 5000 nM, the Selectivity Index [28] was greater than 50 and the Kd [29] was greater than 5000 nM.
